According to ChEMBL document CHEMBL1149323, “Synthesis and evaluation of dihydropyrroloquinolines that selectively antagonize P-glycoprotein” (J Med Chem, 2004):

Legend:
[1] = Reversal index is the ratio of IC50 in the absence of modulator to that of presence of modulator when combined with taxol (nM) in MCF-7 cell line; format: functional, MCF7
Procedure, shortened: (§1)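 Cells treated in triplicate for 48 h with graded cytotoxic drug, with or without modulator. Survival quantified by sulforhodamine B absorbance at 570 nm. IC50 of the cytotoxic drug derived with and without modulator; reversal index = IC50 without modulator / IC50 with modulator.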

[2] = Reversal index is the ratio of IC50 in the absence of modulator to that of presence of modulator when combined with vinblastine (nM) in MCF-7 cell line; format: functional, MCF7; procedure, shortened: as §1
[3] = Reversal index is the ratio of IC50 in the absence of modulator to that of presence of modulator when combined with doxorubicin (uM) in P388/ADR cell line
[4] = Reversal index is the ratio of IC50 in the absence of modulator to that of presence of modulator when combined with 5-fluorouracil (uM) in P388/ADR cell line; format: functional; procedure, shortened: as §1
[5] = Reversal index is the ratio of IC50 in the absence of modulator to that of presence of modulator when combined with cisplatin (uM) in P388/ADR cell line; format: functional; procedure, shortened: as §1
Mus musculus [6] = assay: AUMC after intraperitoneal administration of 100 mg/kg in mice; format: ADME, organism-based; set-up: dose 100 mg/kg, route intraperitoneal; conditions: in vivo, ip
Procedure, shortened: (§2)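 Female Swiss-Webster mice, 6–8 weeks old, given 100 mg/kg PGP-4008·HCl intraperitoneally. Blood taken by intracardiac puncture under anesthesia at 1–240 min, three animals per time point. Samples precipitated with ice-cold acetonitrile with 2-naphthol internal standard, then HPLC read at 254 nm against a standard curve. Two-compartment model fit.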

Mus musculus [7] = assay: In vivo tumor growth inhibition in mice when administered […] at a day 12; format: functional
Procedure, shortened: (§3)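 Balb/c female mice, 6–8 weeks old, with 10^6 JC murine mammary adenocarcinoma cells injected subcutaneously in the right hind quarter. Treatment began once tumors were palpable (day 1), five mice per group. Dosing on days 1, 5 and 9: 100 mg/kg i.p. PGP-4008·HCl with or without 5 mg/kg doxorubicin. Caliper volumes calculated as (L×W²)/2 through day 15; unpaired t-test with Welch correction.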

[8] = Reversal index is the ratio of IC50 in the absence of modulator to that of presence of modulator when combined with cisplatin (uM) in MCF-7/VP cell line; format: functional; procedure, shortened: as §1
[9] = Maximum concentration in plasma was determined after intraperitoneal administration of 100 mg/kg in mice; format: ADME, organism-based; set-up: dose 100 mg/kg, route intraperitoneal; conditions: mouse, ip; procedure, shortened: as §2
[10] = Reversal index is the ratio of IC50 in the absence of modulator to that of presence of modulator when combined with vinblastine (nM) in T24 cell line; format: functional, T-24; procedure, shortened: as §1
[11] = target: ATP-dependent translocase ABCB1 (Homo sapiens, UniProt P08183); assay: Compound was evaluated for broad range of antagonistic activity against P-glycoprotein (Pgp) value expressed as IC20; format: functional
[12] = Reversal index is the ratio of IC50 in the absence of modulator to that of presence of modulator when combined with vincristine (nM) in T24 cell line; format: functional, T-24; procedure, shortened: as §1
Mus musculus [13] = assay: In vivo tumor growth inhibition in mice when […] at a day 1; format: functional; procedure, shortened: as §3
[14] = Reversal index is the ratio of IC50 in the absence of modulator to that of presence of modulator when combined with taxol (nM) in T24 cell line; format: functional, T-24; procedure, shortened: as §1
[15] = Reversal index is the ratio of IC50 in the absence of modulator to that of presence of modulator when combined with taxol (nM) in NCI/ADR cell line; format: functional; procedure, shortened: as §1
[16] = Reversal index is the ratio of IC50 in the absence of modulator to that of presence of modulator when combined with taxol (nM) in MCF-7/VP cell line; format: functional; procedure, shortened: as §1
[17] = Reversal index is the ratio of IC50 in the absence of modulator to that of presence of modulator when combined with vinblastine (nM) in P388/ADR cell line; format: functional; procedure, shortened: as §1
[18] = Reversal index is the ratio of IC50 in the absence of modulator to that of presence of modulator when combined with vincristine (nM) in NCI/ADR cell line; format: functional; procedure, shortened: as §1
[19] = Reversal index is the ratio of IC50 in the absence of modulator to that of presence of modulator when combined with vincristine (nM) in MCF-7/VP cell line; format: functional; procedure, shortened: as §1
Mus musculus [20] = assay: The second majority of the volume of distribution after intraperitoneal administration of 100 mg/kg in mice; format: ADME, organism-based; set-up: dose 100 mg/kg, route intraperitoneal; conditions: in vivo, ip; procedure, shortened: as §2
[21] = Reversal index is the ratio of IC50 in the absence of modulator to that of presence of modulator when combined with taxol (nM) in P388/ADR cell line
[22] = Reversal index is the ratio of IC50 in the absence of modulator to that of presence of modulator when combined with 5-Fluorouracil (uM) in T24 cell line; format: functional, T-24; procedure, shortened: as §1
Mus musculus [23] = assay: In vivo tumor growth inhibition in mice when administered […] at a day 9; format: functional; procedure, shortened: as §3
Mus musculus [24] = assay: In vivo tumor growth inhibition in mice when administered subcutaneously at a day 5; format: functional; conditions: in the assay text read “intraperitoneally” for “subcutaneously”; procedure, shortened: as §3
MCF-7 (Homo sapiens) = assay: Toxicity against MCF-7 cells
[25] = Reversal index is the ratio of IC50 in the absence of modulator to that of presence of modulator when combined with cisplatin (uM) in NCI/ADR cell line; format: functional; procedure, shortened: as §1
[26] = Plasma clearance rate after intraperitoneal administration of 100 mg/kg in mice; format: ADME, organism-based; set-up: dose 100 mg/kg, route intraperitoneal; conditions: mouse, ip, read-out: Clp (converted); procedure, shortened: as §2
[27] = Reversal index is the ratio of IC50 in the absence of modulator to that of presence of modulator when combined with vincristine (nM) in MCF-7 cell line; format: functional, MCF7; procedure, shortened: as §1
Mus musculus [28] = assay: In vivo tumor growth inhibition in mice when […] at a day 15; format: functional; procedure, shortened: as §3
Mus musculus [29] = assay: Volume of the first compartment after intraperitoneal administration of 100 mg/kg in mice; conditions: in vivo, ip
Mus musculus [30] = assay: Volume of distribution after intraperitoneal administration of 100 mg/kg in mice; format: ADME, organism-based; set-up: dose 100 mg/kg, route intraperitoneal; conditions: in vivo, ip; procedure, shortened: as §2
[31] = Reversal index is the ratio of IC50 in the absence of modulator to that of presence of modulator when combined with 5-fluorouracil (uM) in NCI/ADR cell line; format: functional; procedure, shortened: as §1
[32] = Reversal index is the ratio of IC50 in the absence of modulator to that of presence of modulator when combined with vincristine (nM) in P388/ADR cell line; format: functional; procedure, shortened: as §1
[33] = Reversal index is the ratio of IC50 in the absence of modulator to that of presence of modulator when combined with vinblastine (nM) in NCI/ADR cell line; format: functional; procedure, shortened: as §1
[34] = Reversal index is the ratio of IC50 in the absence of modulator to that of presence of modulator when combined with vinblastine (nM) in MCF-7/VP cell line; format: functional; procedure, shortened: as §1
[35] = Compound was evaluated for broad range of antagonistic activity against multi drug resistance-related protein (MRP) value expressed as IC20; format: functional; set-up: unit not given here
[36] = Reversal index is the ratio of IC50 in the absence of modulator to that of presence of modulator when combined with cisplatin (uM) in T24 cell line; format: functional, T-24; procedure, shortened: as §1
[37] = Reversal index is the ratio of IC50 in the absence of modulator to that of presence of modulator when combined with cisplatin (uM) in MCF-7 cell line; format: functional, MCF7; procedure, shortened: as §1
[38] = Reversal index is the ratio of IC50 in the absence of modulator to that of presence of modulator when combined with 5-Fluorouracil (uM) in MCF-7 cell line; format: functional, MCF7; procedure, shortened: as §1
[39] = Reversal index is the ratio of IC50 in the absence of modulator to that of presence of modulator when combined with 5-fluorouracil (uM) in MCF-7/VP cell line; format: functional; procedure, shortened: as §1

Chain of ATP-dependent translocase ABCB1 (P08183 whole entry): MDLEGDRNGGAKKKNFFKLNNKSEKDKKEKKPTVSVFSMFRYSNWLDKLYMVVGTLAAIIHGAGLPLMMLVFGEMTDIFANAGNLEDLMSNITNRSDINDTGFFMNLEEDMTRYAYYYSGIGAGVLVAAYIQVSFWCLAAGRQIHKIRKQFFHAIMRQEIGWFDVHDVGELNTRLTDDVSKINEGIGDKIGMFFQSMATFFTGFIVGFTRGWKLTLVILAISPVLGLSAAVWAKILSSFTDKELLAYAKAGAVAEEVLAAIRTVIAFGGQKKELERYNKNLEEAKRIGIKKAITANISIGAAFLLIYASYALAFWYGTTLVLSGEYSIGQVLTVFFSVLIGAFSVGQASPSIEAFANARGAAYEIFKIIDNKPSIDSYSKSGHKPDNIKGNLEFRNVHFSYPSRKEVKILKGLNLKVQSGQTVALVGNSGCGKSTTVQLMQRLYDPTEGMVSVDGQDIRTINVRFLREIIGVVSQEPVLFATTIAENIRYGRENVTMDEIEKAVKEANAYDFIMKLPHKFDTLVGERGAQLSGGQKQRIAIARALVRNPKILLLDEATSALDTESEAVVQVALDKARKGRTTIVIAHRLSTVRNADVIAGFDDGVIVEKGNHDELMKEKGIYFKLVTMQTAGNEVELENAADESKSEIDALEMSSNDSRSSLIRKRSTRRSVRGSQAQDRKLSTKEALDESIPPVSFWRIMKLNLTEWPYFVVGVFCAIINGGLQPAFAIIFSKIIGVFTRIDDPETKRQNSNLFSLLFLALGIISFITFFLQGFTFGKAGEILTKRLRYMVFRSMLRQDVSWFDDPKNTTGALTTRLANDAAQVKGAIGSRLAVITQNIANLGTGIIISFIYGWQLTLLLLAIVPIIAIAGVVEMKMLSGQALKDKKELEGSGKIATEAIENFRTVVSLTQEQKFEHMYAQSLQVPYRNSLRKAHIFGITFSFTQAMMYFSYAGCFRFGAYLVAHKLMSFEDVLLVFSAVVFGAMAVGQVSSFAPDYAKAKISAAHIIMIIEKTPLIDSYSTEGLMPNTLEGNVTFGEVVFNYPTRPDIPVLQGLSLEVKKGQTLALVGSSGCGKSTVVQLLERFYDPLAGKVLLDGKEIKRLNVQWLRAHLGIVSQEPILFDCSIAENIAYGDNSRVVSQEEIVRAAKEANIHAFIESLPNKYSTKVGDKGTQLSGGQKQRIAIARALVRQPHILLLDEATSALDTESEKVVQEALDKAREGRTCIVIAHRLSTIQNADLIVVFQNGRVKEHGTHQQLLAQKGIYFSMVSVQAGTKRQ

Work on `O=C(Cc1ccccc1)Nc1c2c(nc3ccccc13)N(Cc1ccccc1)CC2` yielded an RI [1] of 0.9, an RI [2] of 1.8 and an RI [3] of 200. For the same compound, the RI [4] was 0.7, the RI [5] was 1.9 and the AUMC (Mus musculus [6]) was 9.4 µg·h²/mL. For the same compound, the Tumor volume (Mus musculus [7]) was 1280 mm**3, the RI [8] was 0.8 and the Cmax [9] was 197 µg/mL. The RI [10] was 3.8, the Activity [11] was 10.7 and the RI [12] was 1.5. The Tumor volume (Mus musculus [13]) was 380 mm**3, the RI [14] was 1.2 and the RI [15] was 70. For the same compound, the RI [16] was 0.8, the RI [17] was 63 and the RI [18] was 18. For the same compound, the RI [19] was 1, the V2 (Mus musculus [20]) was 40.5 mL and the RI [21] was 202. For the same compound, the RI [22] was 2.6, the Tumor volume (Mus musculus [23]) was 1030 mm**3 and the Tumor volume (Mus musculus [24]) was 470 mm**3. It also gave a Toxicity (MCF-7 (Homo sapiens)) of 13 µM, an RI [25] of 1.2 and a CL/F [26] of 1.34 mL/min. It also gave an RI [27] of 0.9, a Tumor volume (Mus musculus [28]) of 2000 mm**3 and a V1 (Mus musculus [29]) of 2.3 mL. The Vdss (Mus musculus [30]) was 43 mL, the RI [31] was 1 and the RI [32] was 30. It also gave an RI [33] of 35, an RI [34] of 1.3 and an Activity [35] of 0.7. For the same compound, the RI [36] was 1.1.

For `COc1ccc(CCN(C)CCCC(C#N)(c2ccc(OC)c(OC)c2)C(C)C)cc1OC` (configuration not stated), the RI [1] was 1.1, the RI [2] was 1.2 and the RI [3] was 1000. For the same compound, the RI [4] was 0.7, the RI [5] was 2 and the RI [8] was 0.8. It also gave an RI [37] of 1.1, an RI [10] of 2.7 and an RI [12] of 3.7. It also gave an RI [14] of 1.6, an RI [15] of 106 and an RI [16] of 1.1. It also gave an RI [17] of 61, an RI [18] of 50 and an RI [19] of 15. The RI [38] was 0.9, the RI [39] was 0.9 and the RI [22] was 1.6. It also gave an RI [25] of 1.1, an RI [27] of 4.6 and an RI [31] of 0.9. For the same compound, the RI [32] was 112, the RI [33] was 173 and the RI [34] was 2.4. It also gave an RI [36] of 1.
